Source: ChEMBL document CHEMBL3271976, “Cardenolide analogues. 2. 22-Methylenecard-14-enolides” (J Med Chem, 1977)
Activity calls are given as the source filed them. No cut-off for these calls is given here.

Experiments:
[1] = Inhibition of rat brain sodium/potassium-transporting ATPase in presence of Mg2+ and Na+; details: read-out: I50
In short: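 Rat brain Na+,K+-ATPase assayed with no preincubation of steroid and enzyme. Na+,K+-dependent activity was taken as activity with Mg2+, Na+ and K+ minus basal activity from tubes with Mg2+ and Na+ only. I50 (M) is from two to four runs.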

[2] = Solubility of the compound in propylene glycol; assay type: physicochemical
Cavia porcellus = organism: Cavia porcellus; test: Inotropic activity at guinea pig left atria sodium/potassium-transporting ATPase up to 10^-4 M
[3] = Inhibition of rat brain sodium/potassium-transporting ATPase after 10 mins in presence of Mg2+ and Na+; details: read-out: I50
In short: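 Rat brain Na+,K+-ATPase. The steroid was added to enzyme medium lacking K+ and preincubated 10 min, then KCl was added to start Na+,K+-ATPase activity. Basal activity from tubes with Mg2+ and Na+ only was subtracted from activity with Mg2+, Na+ and K+. I50 (M) is from two to four runs.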

| Structure (SMILES) | IC50 [1] [nM] | solubility [2] | Activity (Cavia porcellus) | IC50 [3] [nM] |
| --- | --- | --- | --- | --- |
| C=C1C(=O)OC[C@H]1[C@H]1CC=C2[C@@H]3CC[C@@H]4C[C@@H](O)CC[C@]4(C)[C@H]3CC[C@@]21C | > 100000 | Insoluble | inactive | > 100000 |
| C=C1C(=O)OC[C@@H]1[C@H]1CC=C2[C@@H]3CC[C@@H]4C[C@@H](O)CC[C@]4(C)[C@H]3CC[C@@]21C | – | Insoluble | inactive | – |
| C[C@H]1O[C@@H](O[C@H]2[C@@H](O)C[C@H](O[C@H]3[C@@H](O)C[C@H](O[C@H]4CC[C@@]5(C)[C@H](CC[C@@H]6[C@@H]5CC[C@]5(C)[C@@H](C7=CC(=O)OC7)CC[C@]65O)C4)O[C@@H]3C)O[C@@H]2C)C[C@H](O)[C@@H]1O [DIGITOXIN] | 700 | – | – | 240 |
| C[C@@H]1O[C@@H](O[C@H]2C[C@@H](O)[C@]3(CO)[C@H]4[C@H](O)C[C@]5(C)[C@@H](C6=CC(=O)OC6)CC[C@]5(O)[C@@H]4CC[C@]3(O)C2)[C@H](O)[C@H](O)[C@H]1O [OUABAIN] | 500 | – | – | 40 |
| C[C@]12CC[C@H](O)C[C@H]1CC[C@H]1C3=CC[C@H](C4=CC(=O)OC4)[C@@]3(C)CC[C@@H]12 | 63000 | Insoluble | inactive | 40000 |
| C[C@]12CC[C@H](O)C[C@H]1CC[C@@H]1[C@@H]2CC[C@]2(C)[C@@H](C3=CC(=O)OC3)CC[C@]12O [DIGITOXIGENIN] | 460 | – | – | 500 |
